Experimental data from ChEMBL document CHEMBL1287652, “QSAR modeling, synthesis and bioassay of diverse leukemia RPMI-8226 cell line active agents” (2010).

Tests used:
Assay type in all cases: functional
HT-29 = assay: Antitumor activity against human HT-29 cells at 10 uM after 48 hrs by sulforhodamine B assay relative to control; settings: HT-29, 48 h, values are per cent of control
Procedure, shortened: (§1)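 Single-dose screen in a 55-line panel. Cells in RPMI-1640 with 5% FBS and 2 mM glutamine were preincubated for 24 h, then exposed to compound (DMSO stock diluted in medium) for 48 h at 37 °C with 5% CO2. Cells were fixed with cold TCA, stained with 0.4% SRB in 1% acetic acid, and dye was solubilized in 10 mM Tris base and read at 515 nm. Growth is given as percent of untreated control.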

OVCAR-3 = assay: Antitumor activity against human OVCAR-3 cells after 48 hrs by sulforhodamine B assay; settings: OVCAR-3, 48 h
Procedure, shortened: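 Cells were cultured in RPMI-1640 (5% FBS, 2 mM L-glutamine), pre-incubated for 24 h with time-zero plates TCA-fixed, then exposed for 48 h to five serial dilutions. The SRB read-out at 515 nm used time-zero, control and test absorbances. GI50 solves [(Ti−Tz)/(C−Tz)]×100 = 50 (net protein increase). TGI is the concentration giving 100% growth inhibition.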

HCT-15 = assay: Antitumor activity against human HCT15 cells at 10 uM after 48 hrs by sulforhodamine B assay relative to control; settings: HCT-15, 48 h, values are per cent of control; procedure, shortened: as §1
KM12 = assay: Antitumor activity against human KM12 cells at 10 uM after 48 hrs by sulforhodamine B assay relative to control; settings: KM12, 48 h, values are per cent of control; procedure, shortened: as §1
M14 = assay: Antitumor activity against human M14 cells at 10 uM after 48 hrs by sulforhodamine B assay relative to control; settings: M14, 48 h, values are per cent of control; procedure, shortened: as §1
SK-MEL-28 = assay: Antitumor activity against human SK-MEL-28 cells at 10 uM after 48 hrs by sulforhodamine B assay relative to control; settings: SK-MEL-28, 48 h, values are per cent of control
Procedure, shortened: (§2)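 NCI panel lines were grown in RPMI-1640 with 5% FBS and 2 mM L-glutamine and seeded at 5000–40,000 cells/well according to doubling time. After 24 h at 37 °C, 5% CO2, one dose from a DMSO stock was added for 48 h. Cells were TCA-fixed (10% final adherent, 16% suspension), SRB-stained and read at 515 nm. Percent growth is relative to untreated control.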

OVCAR-8 = assay: Antitumor activity against human OVCAR8 cells at 10 uM after 48 hrs by sulforhodamine B assay relative to control; settings: OVCAR-8, 48 h, values are per cent of control; procedure, shortened: as §2
[1] = Antitumor activity against human Hs 578T cells at 10 uM after 48 hrs by sulforhodamine B assay relative to control; settings: values are per cent of control; procedure, shortened: as §1
NCI-H460 = assay: Antitumor activity against human NCI-H460 cells at 10 uM after 48 hrs by sulforhodamine B assay relative to control; settings: NCI-H460, 48 h, values are per cent of control; procedure, shortened: as §2
SF-268 = assay: Antitumor activity against human SF268 cells at 10 uM after 48 hrs by sulforhodamine B assay relative to control; settings: SF-268, 48 h, values are per cent of control; procedure, shortened: as §2
786-0 = assay: Antitumor activity against human 786-0 cells at 10 uM after 48 hrs by sulforhodamine B assay relative to control; settings: 786-0, 48 h, values are per cent of control; procedure, shortened: as §1
A498 = assay: Antitumor activity against human A498 cells at 10 uM after 48 hrs by sulforhodamine B assay relative to control; settings: A498, 48 h, values are per cent of control; procedure, shortened: as §1
MDA-MB-468 = assay: Antitumor activity against human MDA-MB-468 cells at 10 uM after 48 hrs by sulforhodamine B assay relative to control; settings: MDA-MB-468, 48 h, values are per cent of control; procedure, shortened: as §2
EKVX = assay: Antitumor activity against human EKVX cells at 10 uM after 48 hrs by sulforhodamine B assay relative to control; settings: values are per cent of control; procedure, shortened: as §1
NCI/ADR-RES = assay: Antitumor activity against human NCI/ADR-RES cells at 10 uM after 48 hrs by sulforhodamine B assay relative to control; settings: values are per cent of control; procedure, shortened: as §2
SK-OV-3 = assay: Antitumor activity against human SKOV3 cells at 10 uM after 48 hrs by sulforhodamine B assay relative to control; settings: SK-OV-3, 48 h, values are per cent of control; procedure, shortened: as §2
MDA-MB-435 = assay: Antitumor activity against human MDA-MB-435 cells at 10 uM after 48 hrs by sulforhodamine B assay relative to control; settings: MDA-MB-435, 48 h, values are per cent of control; procedure, shortened: as §1
SF-539 = assay: Antitumor activity against human SF539 cells at 10 uM after 48 hrs by sulforhodamine B assay relative to control; settings: SF-539, 48 h, values are per cent of control; procedure, shortened: as §2
HCT-116 = assay: Antitumor activity against human HCT116 cells at 10 uM after 48 hrs by sulforhodamine B assay relative to control; settings: HCT-116, 48 h, values are per cent of control; procedure, shortened: as §1
CCRF-CEM = assay: Antitumor activity against human CCRF-CEM cells at 10 uM after 48 hrs by sulforhodamine B assay relative to control; settings: values are per cent of control; procedure, shortened: as §1
HOP-62 = assay: Antitumor activity against human HOP62 cells at 10 uM after 48 hrs by sulforhodamine B assay relative to control; settings: HOP-62, 48 h, values are per cent of control; procedure, shortened: as §1
T47D = assay: Antitumor activity against human T47D cells at 10 uM after 48 hrs by sulforhodamine B assay relative to control; settings: values are per cent of control
Procedure, shortened: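 NCI panel line grown in RPMI-1640 with 5% FBS and 2 mM L-glutamine, plated at 5000–40,000 cells/well, 24 h preincubation. Single final 10 µM from DMSO stock, 48 h at 37 °C, 5% CO2. TCA fixation (10% adherent, 16% suspension), SRB stain, absorbance 515 nm. Percent growth relative to untreated control.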

IGROV-1 = assay: Antitumor activity against human IGROV1 cells at 10 uM after 48 hrs by sulforhodamine B assay relative to control; settings: IGROV-1, 48 h, values are per cent of control; procedure, shortened: as §1
A549 = assay: Antitumor activity against human A549 cells at 10 uM after 48 hrs by sulforhodamine B assay relative to control; settings: A549, 48 h, values are per cent of control; procedure, shortened: as §1
SK-MEL-5 = assay: Antitumor activity against human SK-MEL-5 cells at 10 uM after 48 hrs by sulforhodamine B assay relative to control; settings: SK-MEL-5, 48 h, values are per cent of control; procedure, shortened: as §2
HOP-92 = assay: Antitumor activity against human HOP92 cells at 10 uM after 48 hrs by sulforhodamine B assay relative to control; settings: HOP-92, 48 h, values are per cent of control; procedure, shortened: as §1

Row | SMILES | growth, % of control at 10 µM (HT-29) | growth, % of control at 10 µM (HCT-15) | growth, % of control at 10 µM (KM12) | growth, % of control at 10 µM (M14) | growth, % of control at 10 µM (SK-MEL-28) | growth, % of control at 10 µM (OVCAR-8) | growth, % of control at 10 µM [1] | growth, % of control at 10 µM (NCI-H460) | growth, % of control at 10 µM (SF-268) | growth, % of control at 10 µM (786-0) | growth, % of control at 10 µM (A498) | growth, % of control at 10 µM (MDA-MB-468) | growth, % of control at 10 µM (EKVX) | growth, % of control at 10 µM (NCI/ADR-RES) | growth, % of control at 10 µM (SK-OV-3) | growth, % of control at 10 µM (MDA-MB-435) | growth, % of control at 10 µM (SF-539) | growth, % of control at 10 µM (HCT-116) | growth, % of control at 10 µM (HOP-62) | growth, % of control at 10 µM (T47D) | further results
1 | COc1ccc(NC(=O)Nc2ccccc2OCCCOc2ccccc2NC(=O)Nc2ccc(OC)cc2)cc1 | 54.9% | 65.5% | 23.8% | 61.4% | 45.7% | -65.3% | 46.4% | 17.7% | 50.7% | -31.5% | -9.3% | 22.6% | 2.2% | 59.8% | 7.9% | 41.6% | -29.6% | -36.8% | 38.5% | 9.2% | GI50 (OVCAR-3): > 100 µM; TGI (OVCAR-3): > 100 µM; growth, % of control at 10 µM (CCRF-CEM): -7.12%; growth, % of control at 10 µM (IGROV-1): 4.9%; growth, % of control at 10 µM (A549): -80%; growth, % of control at 10 µM (SK-MEL-5): 48.7%
2 | COc1ccc(NC(=O)Nc2ccc(OCCCOc3ccc(NC(=O)Nc4ccc(OC)cc4)cc3)cc2)cc1 | 107% | 118% | 117% | 95.5% | 204% | 70.1% | 88.2% | 96.8% | 103% | 86.9% | 144% | 91.1% | 86.7% | 94.4% | 88.4% | 109% | 86.7% | 83.3% | 95.7% | 83.6% | growth, % of control at 10 µM (HOP-92): 81.5%; growth, % of control at 10 µM (IGROV-1): 90.2%; growth, % of control at 10 µM (A549): 111%; growth, % of control at 10 µM (SK-MEL-5): 99.5%
3 | O=C(Nc1ccc(Cl)cc1)Nc1ccc(OCCCOc2ccc(NC(=O)Nc3ccc(Cl)cc3)cc2)cc1 | 114% | 117% | 110% | 96.7% | 111% | 64.1% | 85.4% | 103% | 125% | 93.7% | 107% | 114% | 95% | 99.8% | 122% | 110% | 91.8% | 94.8% | 96.2% | 106% | growth, % of control at 10 µM (HOP-92): 181%; growth, % of control at 10 µM (CCRF-CEM): 157%; growth, % of control at 10 µM (IGROV-1): 85.1%; growth, % of control at 10 µM (A549): 107%; growth, % of control at 10 µM (SK-MEL-5): > 100%
